Legend:
[1] = biological target: T1, Serine/threonine-protein kinase Sgk3 (Homo sapiens) (UniProt Q96BR1); experiment: Inhibition of human recombinant SGK3 at 40 nM in presence of ATP by radiometric assay relative to control
T1 sequence (whole entry): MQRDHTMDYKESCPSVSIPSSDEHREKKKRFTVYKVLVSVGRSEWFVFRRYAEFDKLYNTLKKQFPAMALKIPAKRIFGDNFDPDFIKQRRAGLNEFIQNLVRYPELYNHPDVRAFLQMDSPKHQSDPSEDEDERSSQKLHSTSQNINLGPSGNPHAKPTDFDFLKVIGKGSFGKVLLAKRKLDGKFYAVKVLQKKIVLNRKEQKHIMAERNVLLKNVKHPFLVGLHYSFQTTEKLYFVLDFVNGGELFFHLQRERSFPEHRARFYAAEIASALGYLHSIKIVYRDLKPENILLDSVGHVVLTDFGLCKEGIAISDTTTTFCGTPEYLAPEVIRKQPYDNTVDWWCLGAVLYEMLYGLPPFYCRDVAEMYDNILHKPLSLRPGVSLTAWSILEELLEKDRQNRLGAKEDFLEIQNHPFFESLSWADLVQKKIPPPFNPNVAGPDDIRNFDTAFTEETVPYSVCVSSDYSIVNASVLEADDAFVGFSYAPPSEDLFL

[2] = biological target: T2, Serine/threonine-protein kinase tousled-like 1 (Homo sapiens) (UniProt Q9UKI8); experiment: Inhibition of human recombinant TLK1 at 40 nM related to control ULK1
T2 sequence (whole entry): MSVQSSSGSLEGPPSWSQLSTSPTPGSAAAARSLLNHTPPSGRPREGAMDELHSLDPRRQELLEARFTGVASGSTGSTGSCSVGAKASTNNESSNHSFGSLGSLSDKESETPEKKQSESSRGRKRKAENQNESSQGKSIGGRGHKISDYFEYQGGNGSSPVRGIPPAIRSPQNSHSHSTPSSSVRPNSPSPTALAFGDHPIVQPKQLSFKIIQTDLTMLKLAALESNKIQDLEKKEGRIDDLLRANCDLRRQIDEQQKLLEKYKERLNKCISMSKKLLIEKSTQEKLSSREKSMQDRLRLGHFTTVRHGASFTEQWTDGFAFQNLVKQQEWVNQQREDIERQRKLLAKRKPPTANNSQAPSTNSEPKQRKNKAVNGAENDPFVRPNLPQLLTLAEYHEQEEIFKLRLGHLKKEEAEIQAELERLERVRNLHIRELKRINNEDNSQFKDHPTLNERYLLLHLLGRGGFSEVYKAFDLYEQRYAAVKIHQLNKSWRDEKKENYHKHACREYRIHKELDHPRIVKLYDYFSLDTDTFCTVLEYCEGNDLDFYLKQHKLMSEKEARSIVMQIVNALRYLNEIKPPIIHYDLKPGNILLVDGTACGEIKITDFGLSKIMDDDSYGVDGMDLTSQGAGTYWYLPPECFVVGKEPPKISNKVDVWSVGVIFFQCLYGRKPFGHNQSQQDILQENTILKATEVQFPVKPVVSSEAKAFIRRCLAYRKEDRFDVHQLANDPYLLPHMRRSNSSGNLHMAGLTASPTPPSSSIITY

[3] = biological target: Non-receptor tyrosine-protein kinase TYK2 (Homo sapiens) (UniProt P29597); experiment: Inhibition of human recombinant TYK2 at 40 nM related to control ULK1
[4] = biological target: 5'-AMP-activated protein kinase catalytic subunit alpha-2 (Homo sapiens) (UniProt P54646); experiment: Inhibition of human recombinant AMPKa2 at 500 nM in presence of ATP by radiometric assay relative to control
How it was run: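 Panel of 327 recombinant human kinases, each assayed in vitro by radiometric activity assay in duplicate at a single inhibitor concentration per compound, chosen with reference to its ULK1 inhibition. Activity remaining was expressed as percent of vehicle control, and percent inhibition was calculated as 100 minus percent activity remaining.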

[5] = biological target: Mitogen-activated protein kinase kinase kinase kinase 4 (Homo sapiens) (UniProt O95819); experiment: Inhibition of human recombinant HGK at 500 nM related to control ULK1
[6] = biological target: T3, Ephrin type-B receptor 2 (Homo sapiens) (UniProt P29323); experiment: Inhibition of human recombinant EphB2 at 15 nM related to control ULK1
T3 sequence (whole entry): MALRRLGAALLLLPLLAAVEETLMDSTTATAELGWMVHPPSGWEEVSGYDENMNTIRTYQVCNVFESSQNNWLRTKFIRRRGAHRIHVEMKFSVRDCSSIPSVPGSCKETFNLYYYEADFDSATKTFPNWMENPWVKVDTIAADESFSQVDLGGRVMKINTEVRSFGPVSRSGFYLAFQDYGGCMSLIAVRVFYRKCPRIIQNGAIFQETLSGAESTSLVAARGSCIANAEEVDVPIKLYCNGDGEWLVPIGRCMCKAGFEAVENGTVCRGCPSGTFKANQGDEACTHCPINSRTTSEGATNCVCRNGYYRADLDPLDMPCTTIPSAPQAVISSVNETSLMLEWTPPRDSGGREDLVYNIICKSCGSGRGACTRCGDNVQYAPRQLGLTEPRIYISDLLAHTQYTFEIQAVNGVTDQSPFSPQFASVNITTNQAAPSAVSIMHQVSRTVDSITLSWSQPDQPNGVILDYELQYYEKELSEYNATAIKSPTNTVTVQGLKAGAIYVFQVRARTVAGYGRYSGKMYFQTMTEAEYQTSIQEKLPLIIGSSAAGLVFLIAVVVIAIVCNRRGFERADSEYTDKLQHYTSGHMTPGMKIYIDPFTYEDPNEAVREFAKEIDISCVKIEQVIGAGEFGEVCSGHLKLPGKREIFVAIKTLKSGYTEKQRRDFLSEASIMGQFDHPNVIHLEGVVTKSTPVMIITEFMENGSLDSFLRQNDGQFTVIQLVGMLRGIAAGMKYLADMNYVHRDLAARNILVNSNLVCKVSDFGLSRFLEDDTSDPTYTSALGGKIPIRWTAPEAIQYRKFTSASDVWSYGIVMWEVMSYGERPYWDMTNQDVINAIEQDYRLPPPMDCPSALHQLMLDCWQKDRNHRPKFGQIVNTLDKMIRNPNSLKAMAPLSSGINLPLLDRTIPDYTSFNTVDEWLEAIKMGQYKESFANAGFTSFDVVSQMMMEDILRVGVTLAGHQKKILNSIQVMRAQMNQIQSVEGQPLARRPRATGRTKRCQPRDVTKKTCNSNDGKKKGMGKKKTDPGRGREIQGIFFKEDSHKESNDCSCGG

[7] = biological target: Ribosomal protein S6 kinase alpha-3 (Homo sapiens) (UniProt P51812); experiment: Inhibition of human recombinant RSK2 at 15 nM related to control ULK1
Sequence of Ribosomal protein S6 kinase alpha-3 (Homo sapiens) (P51812 whole entry): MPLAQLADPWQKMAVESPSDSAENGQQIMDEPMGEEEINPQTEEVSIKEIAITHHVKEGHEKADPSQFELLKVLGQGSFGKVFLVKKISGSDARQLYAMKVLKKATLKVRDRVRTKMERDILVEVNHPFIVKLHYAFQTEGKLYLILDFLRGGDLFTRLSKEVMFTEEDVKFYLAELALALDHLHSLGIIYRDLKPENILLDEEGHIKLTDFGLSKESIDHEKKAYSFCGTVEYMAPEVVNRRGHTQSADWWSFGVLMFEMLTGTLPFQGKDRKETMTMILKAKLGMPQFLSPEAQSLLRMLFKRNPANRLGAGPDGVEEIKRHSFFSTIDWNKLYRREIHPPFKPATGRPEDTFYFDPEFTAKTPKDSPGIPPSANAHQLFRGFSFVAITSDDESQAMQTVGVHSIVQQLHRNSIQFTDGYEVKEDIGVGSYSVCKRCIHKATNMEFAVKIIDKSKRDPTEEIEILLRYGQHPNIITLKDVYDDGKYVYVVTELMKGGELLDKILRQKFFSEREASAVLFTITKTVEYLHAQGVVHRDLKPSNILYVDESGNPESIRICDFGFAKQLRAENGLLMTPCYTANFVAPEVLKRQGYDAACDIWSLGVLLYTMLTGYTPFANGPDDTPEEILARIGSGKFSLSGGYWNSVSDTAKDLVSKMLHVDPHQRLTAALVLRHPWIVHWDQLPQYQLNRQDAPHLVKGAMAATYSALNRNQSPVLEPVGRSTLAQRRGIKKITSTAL

Sequence of Mitogen-activated protein kinase kinase kinase kinase 4 (Homo sapiens) (O95819 2-1239 limits assumed): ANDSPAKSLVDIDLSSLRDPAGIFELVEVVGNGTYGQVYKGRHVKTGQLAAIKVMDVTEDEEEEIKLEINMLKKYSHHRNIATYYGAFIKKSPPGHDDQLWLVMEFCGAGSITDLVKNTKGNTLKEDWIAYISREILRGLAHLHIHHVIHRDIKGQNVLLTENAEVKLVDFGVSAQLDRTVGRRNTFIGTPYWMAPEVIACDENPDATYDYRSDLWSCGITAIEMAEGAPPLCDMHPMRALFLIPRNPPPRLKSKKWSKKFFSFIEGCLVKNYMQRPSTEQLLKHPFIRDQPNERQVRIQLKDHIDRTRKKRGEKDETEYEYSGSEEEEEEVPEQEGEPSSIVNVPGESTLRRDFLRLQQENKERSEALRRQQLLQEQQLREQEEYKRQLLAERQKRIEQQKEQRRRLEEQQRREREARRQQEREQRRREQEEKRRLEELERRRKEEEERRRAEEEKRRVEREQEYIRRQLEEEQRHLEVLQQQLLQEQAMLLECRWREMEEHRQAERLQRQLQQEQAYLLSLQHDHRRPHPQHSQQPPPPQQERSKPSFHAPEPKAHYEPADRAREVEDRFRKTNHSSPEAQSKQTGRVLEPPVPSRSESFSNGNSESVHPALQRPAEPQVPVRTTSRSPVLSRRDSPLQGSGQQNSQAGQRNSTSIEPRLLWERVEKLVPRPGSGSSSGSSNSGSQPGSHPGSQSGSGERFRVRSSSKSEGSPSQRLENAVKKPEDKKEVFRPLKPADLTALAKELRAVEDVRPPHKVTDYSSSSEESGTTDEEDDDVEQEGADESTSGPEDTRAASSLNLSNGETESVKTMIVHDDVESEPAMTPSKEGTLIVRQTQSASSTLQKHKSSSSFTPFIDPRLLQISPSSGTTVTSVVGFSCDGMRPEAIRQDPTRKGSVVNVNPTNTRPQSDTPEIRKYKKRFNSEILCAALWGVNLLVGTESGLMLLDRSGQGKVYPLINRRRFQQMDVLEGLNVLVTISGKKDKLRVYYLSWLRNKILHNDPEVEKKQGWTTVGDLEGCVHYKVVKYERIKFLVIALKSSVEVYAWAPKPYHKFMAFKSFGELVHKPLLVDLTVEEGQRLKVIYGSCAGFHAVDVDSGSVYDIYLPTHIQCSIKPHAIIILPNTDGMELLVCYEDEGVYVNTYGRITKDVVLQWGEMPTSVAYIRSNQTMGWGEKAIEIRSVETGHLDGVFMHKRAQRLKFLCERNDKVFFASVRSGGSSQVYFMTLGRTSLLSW
Sequence of 5'-AMP-activated protein kinase catalytic subunit alpha-2 (Homo sapiens) (P54646 whole entry, looked up): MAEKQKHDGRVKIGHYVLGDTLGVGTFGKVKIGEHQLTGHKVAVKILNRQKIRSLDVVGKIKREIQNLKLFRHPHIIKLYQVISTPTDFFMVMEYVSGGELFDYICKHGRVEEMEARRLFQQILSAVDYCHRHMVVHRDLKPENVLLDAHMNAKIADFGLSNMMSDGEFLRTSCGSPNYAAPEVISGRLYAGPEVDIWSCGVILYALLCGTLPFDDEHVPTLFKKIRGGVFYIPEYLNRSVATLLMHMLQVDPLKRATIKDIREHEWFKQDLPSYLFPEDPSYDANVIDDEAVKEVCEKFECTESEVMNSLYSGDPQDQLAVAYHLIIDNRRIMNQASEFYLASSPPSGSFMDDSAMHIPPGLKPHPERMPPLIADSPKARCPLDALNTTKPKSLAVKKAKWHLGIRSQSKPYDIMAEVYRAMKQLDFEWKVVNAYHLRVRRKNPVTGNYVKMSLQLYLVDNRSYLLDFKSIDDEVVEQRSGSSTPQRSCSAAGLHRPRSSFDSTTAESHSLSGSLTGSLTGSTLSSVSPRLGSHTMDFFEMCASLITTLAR
Sequence of Non-receptor tyrosine-protein kinase TYK2 (Homo sapiens) (P29597 whole entry): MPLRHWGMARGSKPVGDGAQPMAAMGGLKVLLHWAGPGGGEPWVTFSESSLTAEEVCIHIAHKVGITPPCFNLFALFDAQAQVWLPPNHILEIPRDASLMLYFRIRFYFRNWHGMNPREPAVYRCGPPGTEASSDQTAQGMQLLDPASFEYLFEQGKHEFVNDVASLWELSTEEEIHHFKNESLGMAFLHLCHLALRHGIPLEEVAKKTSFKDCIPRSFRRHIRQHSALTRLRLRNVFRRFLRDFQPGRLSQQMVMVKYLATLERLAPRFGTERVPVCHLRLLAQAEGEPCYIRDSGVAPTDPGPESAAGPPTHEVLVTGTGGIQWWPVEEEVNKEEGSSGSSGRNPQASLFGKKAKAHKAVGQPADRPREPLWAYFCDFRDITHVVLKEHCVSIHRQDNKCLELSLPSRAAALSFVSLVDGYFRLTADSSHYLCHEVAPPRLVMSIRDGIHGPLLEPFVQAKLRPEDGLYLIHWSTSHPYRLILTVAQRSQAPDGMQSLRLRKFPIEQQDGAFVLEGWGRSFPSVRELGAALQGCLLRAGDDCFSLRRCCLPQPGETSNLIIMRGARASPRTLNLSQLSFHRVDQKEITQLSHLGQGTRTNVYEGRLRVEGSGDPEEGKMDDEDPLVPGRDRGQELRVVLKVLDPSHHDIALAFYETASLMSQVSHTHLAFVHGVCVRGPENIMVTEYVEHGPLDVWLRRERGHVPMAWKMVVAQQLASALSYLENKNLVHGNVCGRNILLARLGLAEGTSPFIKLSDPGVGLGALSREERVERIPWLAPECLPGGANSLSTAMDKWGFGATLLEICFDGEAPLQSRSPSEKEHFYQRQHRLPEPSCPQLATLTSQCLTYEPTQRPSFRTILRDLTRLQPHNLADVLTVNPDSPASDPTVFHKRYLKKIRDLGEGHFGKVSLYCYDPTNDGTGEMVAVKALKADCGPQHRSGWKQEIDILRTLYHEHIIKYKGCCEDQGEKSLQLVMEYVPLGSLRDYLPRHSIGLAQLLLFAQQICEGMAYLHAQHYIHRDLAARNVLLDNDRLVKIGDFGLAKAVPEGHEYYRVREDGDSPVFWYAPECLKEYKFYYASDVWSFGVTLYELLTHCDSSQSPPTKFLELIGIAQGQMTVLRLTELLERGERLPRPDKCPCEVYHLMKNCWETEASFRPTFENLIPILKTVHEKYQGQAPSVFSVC

Compound: O=C(N[C@@H](C1CC1)C(F)(F)F)c1cc(-c2cnn3cc(-c4ccc(F)cc4)cnc23)cs1
- inhibition [1]: 0%
- fold change (FC) [2]: 0
- fold change (FC) [3]: 0.01

Compound: CNC(=O)c1ccccc1Oc1nc(Nc2cc(OC)c(OC)c(OC)c2)ncc1Br
- inhibition [4]: 57%
- fold change (FC) [5]: 0

Compound: CC(C)[C@H](NC(=O)c1cc(-c2cnn3cc(-c4ccc(OCCN5CCCCC5)cc4)cnc23)cs1)C(F)(F)F
- fold change (FC) [6]: 0.08
- fold change (FC) [7]: 0

Source: ChEMBL document CHEMBL5653631, “A Potent and Selective ULK1 Inhibitor Suppresses Autophagy and Sensitizes Cancer Cells to Nutrient Stress” (iScience, 2018)
